Consider 51 compounds from ChEMBL document CHEMBL1799988, “Novel chalcone derivatives as potent Nrf2 activators in mice and human lung epithelial cells” (J Med Chem, 2011).

Data set [1] concerns the target T1, Nuclear factor erythroid 2-related factor 2 (Homo sapiens) (UniProt Q16236).
T1 sequence (whole entry): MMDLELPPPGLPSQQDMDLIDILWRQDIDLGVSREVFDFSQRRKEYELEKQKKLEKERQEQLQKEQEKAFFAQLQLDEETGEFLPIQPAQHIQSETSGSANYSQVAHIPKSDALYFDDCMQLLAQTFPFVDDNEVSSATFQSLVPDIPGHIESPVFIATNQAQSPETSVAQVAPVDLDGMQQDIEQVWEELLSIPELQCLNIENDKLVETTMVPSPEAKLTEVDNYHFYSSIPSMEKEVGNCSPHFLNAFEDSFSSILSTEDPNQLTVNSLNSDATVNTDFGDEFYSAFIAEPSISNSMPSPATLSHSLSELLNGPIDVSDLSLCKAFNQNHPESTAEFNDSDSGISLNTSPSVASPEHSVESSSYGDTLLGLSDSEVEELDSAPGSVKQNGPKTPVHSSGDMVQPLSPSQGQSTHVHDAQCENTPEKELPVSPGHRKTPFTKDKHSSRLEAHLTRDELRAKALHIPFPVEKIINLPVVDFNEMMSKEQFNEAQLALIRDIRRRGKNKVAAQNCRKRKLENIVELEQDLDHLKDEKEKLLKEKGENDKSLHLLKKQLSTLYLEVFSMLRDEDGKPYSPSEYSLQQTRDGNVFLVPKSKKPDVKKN
As to the kind of experiment: Induction of Nrf2-mediated GCLM gene expression in human BEAS2B cells at 10 uM after 16 hrs by RT-PCR analysis relative to untreated control. It is filed as functional, cell-based. A digest of the protocol:
(§1)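 Beas-2B cells (DMEM:F12, 10% FBS) plated 24 h, then exposed to 10 µM compound in DMSO (final ≤0.1%) for 16 h; sulforaphane as positive control. Total RNA extracted, reverse transcribed with random hexamers, GCLM and NQO1 mRNA quantified by TaqMan qRT-PCR, fold change vs DMSO. Representative of 3 independent experiments, quadruplicate wells.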

In data set [2] the target is T1, Nuclear factor erythroid 2-related factor 2 (Homo sapiens). As to the kind of experiment: Induction of Nrf2-mediated NQO1 gene expression in human BEAS2B cells at 10 uM after 16 hrs by RT-PCR analysis relative to untreated control. Format: functional, cell-based. The method, boiled down: as §1
A short description of data set [3]: Cytotoxicity against human BEAS2B cells assessed as cell viability after 24 hrs by MTT assay. Format: cell-based, BEAS-2B. On the set-up: concentration or dose not given beside the values. Particulars: read-out: Activity. The method, boiled down: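 Beas-2B cells treated with compound or DMSO vehicle (0.1%) for 24 h; MTT (5 mg/ml in serum-free medium) added for the last 4 h, formazan dissolved in DMSO after PBS wash, absorbance read at 570 nm. Viability also checked by trypan blue exclusion.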
In general terms: Tetrazolium assays rely on reduction of a dye to a coloured formazan, in cell work by metabolically active cells.

For `O=C(/C=C/c1cccc(C(F)(F)F)c1)c1ccccc1`, the fold change (FC) was found to be 3.1 in data set [1] and 2.8 in data set [2].
Regarding `COc1ccc(OC)c(C(=O)/C=C/c2ccccc2[N+](=O)[O-])c1`, the fold change (FC) was found to be 1.7 in data set [1] and 0.7 in data set [2].
In the same order, the values of `COc1cc(C(=O)/C=C/c2ccccc2)cc(OC)c1OC` are 0.7 and 0.7.
In the same order, the values of `COc1cccc(OC)c1C(=O)/C=C/c1cccc(C(F)(F)F)c1` are 1.8 and 0.6.
In the same order, the values of `O=C(/C=C/c1ccccc1[N+](=O)[O-])c1ccccc1` are 2.1 and 1.6.
For the compound `COc1cc(OC)cc(C(=O)/C=C/c2ccccc2[N+](=O)[O-])c1`, the fold change (FC) in data set [1] came to 3.4; in data set [2], 4.1. Also, the viability at 24 h in data set [3] amounted to 90.9%.
With `COc1ccccc1C(=O)/C=C/c1ccccc1[N+](=O)[O-]`, the fold change (FC) in data set [1] was 1.9; in data set [2] it was 1.4.
On the same counts, the results for `COc1ccccc1C(=O)/C=C/c1cccc(C(F)(F)F)c1` are 3.9 and 2.9.
In the same order, the values of `COc1cc(OC)c(C(=O)/C=C/c2ccccc2[N+](=O)[O-])c(OC)c1` are 2.6 and 2.
In the same order, the values of `COc1cccc(OC)c1C(=O)/C=C/c1ccc(C(F)(F)F)cc1` are 1.4 and 0.6.
Turning to `COc1ccc(C(=O)/C=C/c2ccccc2)cc1OC`, the fold change (FC) was determined as 2.3 in data set [1] and 2.5 in data set [2].
As for `COc1ccc(C(=O)/C=C/c2ccc(C(F)(F)F)cc2)cc1OC`, the fold change (FC) in data set [1] came out at 3.5; in data set [2], 2.7.
Regarding `COc1cccc(C(=O)/C=C/c2ccc(C(F)(F)F)cc2)c1`, the fold change (FC) turned out to be 2.9 in data set [1] and 3.1 in data set [2].
In the same order, the values of `O=C(/C=C/c1ccccc1)c1ccccc1` are 0.7 and 1.8.
For `COc1ccc(OC)c(C(=O)/C=C/c2ccccc2C(F)(F)F)c1`, the fold change (FC) amounted to 4.4 in data set [1] and 2.7 in data set [2].
As to `COc1cc(OC)c(C(=O)/C=C/c2ccc(C(F)(F)F)cc2)c(OC)c1`, the fold change (FC) in data set [1] and in data set [2] was 2.4 each time.
Turning to `COc1cccc(C(=O)/C=C/c2ccccc2)c1`, the fold change (FC) in data set [1] amounted to 1.5; in data set [2], 2.4.
Turning to `COc1cc(OC)cc(C(=O)/C=C/c2ccccc2C(F)(F)F)c1`, the fold change (FC) in data set [1] came to 4; in data set [2] it was 3.7. Besides, the viability at 24 h in data set [3] turned out to be 87.1%.
Turning to `COc1ccc(OC)c(C(=O)/C=C/c2ccc(C(F)(F)F)cc2)c1`, the values for the fold change (FC) in data set [1] and in data set [2] were 4.1 and 4, respectively. The viability at 24 h in data set [3] came out at 91.6%.
On the same counts, the results for `COc1ccc(C(=O)/C=C/c2ccc(C(F)(F)F)cc2)cc1` are 3.5, 4.6 and 104%.
For `O=C(/C=C/c1ccc(C(F)(F)F)cc1)c1ccccc1`, the fold change (FC) in data set [1] is 3.1; in data set [2], 2.9.
On the same counts, the results for `COc1ccc(C(=O)/C=C/c2cccc(C(F)(F)F)c2)c(OC)c1OC` are 3.6 and 3.2.
As for `COc1ccc(C(=O)/C=C/c2ccc(C(F)(F)F)cc2)c(OC)c1`, the figures for the fold change (FC) in data set [1] and in data set [2] were 5 and 4.8, respectively. In data set [3], the viability at 24 h was determined as 92.6%.
In the same order, the values of `COc1cc(OC)cc(C(=O)/C=C/c2cccc(C(F)(F)F)c2)c1` are 3.8, 3.9 and 108%.
Consider `COc1cc(OC)c(C(=O)/C=C/c2cccc(C(F)(F)F)c2)c(OC)c1`, for which the fold change (FC) in data set [1] turned out to be 1.4; in data set [2], 0.7.
On the same counts, the results for `COc1ccc(OC)c(C(=O)/C=C/c2cccc(C(F)(F)F)c2)c1` are 1.8 and 0.8.
On the same counts, the results for `COc1ccc(C(=O)/C=C/c2ccccc2[N+](=O)[O-])cc1OC` are 2.3 and 2.7.
Consider `COc1ccc(C(=O)/C=C/c2ccccc2[N+](=O)[O-])cc1`, for which the fold change (FC) in data set [1] came out at 4.6; in data set [2], 4.3. Further, the viability at 24 h in data set [3] was 93.2%.
Regarding `COc1cc(OC)c(C(=O)/C=C/c2ccccc2)c(OC)c1`, the fold change (FC) in data set [1] turned out to be 3.1; in data set [2], 1.8.
Take `COc1cc(C(=O)/C=C/c2ccc(C(F)(F)F)cc2)cc(OC)c1OC`: the fold change (FC) was 4.1 in data set [1] and 3.7 in data set [2].
For `COc1ccc(C(=O)/C=C/c2ccccc2)c(OC)c1OC`, the fold change (FC) in data set [1] and in data set [2] was 2.4 each time.
Turning to `COc1ccc(C(=O)/C=C/c2ccccc2[N+](=O)[O-])c(OC)c1`, the fold change (FC) in data set [1] was found to be 2.7; in data set [2], 3.3.
For `COc1ccc(C(=O)/C=C/c2ccccc2)cc1`, the values for the fold change (FC) in data set [1] and in data set [2] were 1.9 and 2.8, respectively.
Take `COc1ccc(OC)c(C(=O)/C=C/c2ccccc2)c1`: the values for the fold change (FC) in data set [1] and in data set [2] were 3 and 2.6, respectively.
On the same counts, the results for `COc1cccc(OC)c1C(=O)/C=C/c1ccccc1` are 2.5 and 1.9.
Take `COc1cccc(C(=O)/C=C/c2cccc(C(F)(F)F)c2)c1`: the fold change (FC) in data set [1] is 4.6; in data set [2], 3.5. For the same compound, in data set [3], the viability at 24 h came to 95.3%.
Take `COc1cc(C(=O)/C=C/c2ccccc2[N+](=O)[O-])cc(OC)c1OC`: the values for the fold change (FC) in data set [1] and in data set [2] were 1.2 and 0.7, respectively.
On to `COc1cccc(OC)c1C(=O)/C=C/c1ccccc1[N+](=O)[O-]`, for which the fold change (FC) in data set [1] worked out at 4.1; in data set [2], 3.7. In addition, the viability at 24 h in data set [3] was 75.8%.
Take `COc1ccc(C(=O)/C=C/c2ccccc2[N+](=O)[O-])c(OC)c1OC`: the fold change (FC) was 2.9 in data set [1] and 3.3 in data set [2].
`COc1ccccc1C(=O)/C=C/c1ccc(C(F)(F)F)cc1`: the fold change (FC) in data set [1] is 4.3; in data set [2], 5.4. The viability at 24 h in data set [3] was 91%.
On to `COc1cccc(C(=O)/C=C/c2ccccc2[N+](=O)[O-])c1`, for which the fold change (FC) was found to be 2.9 in data set [1] and 2.7 in data set [2].
With `COc1cc(OC)cc(C(=O)/C=C/c2ccccc2)c1`, the fold change (FC) in data set [1] is 3; in data set [2], 2.4.
On the same counts, the results for `COc1ccc(C(=O)/C=C/c2ccccc2)c(OC)c1` are 2.7 and 2.8.
For the compound `COc1ccc(C(=O)/C=C/c2ccc(C(F)(F)F)cc2)c(OC)c1OC`, the fold change (FC) is 4.1 in data set [1] and 3.9 in data set [2]. The viability at 24 h in data set [3] is 100%.
For the compound `COc1cc(C(=O)/C=C/c2ccccc2C(F)(F)F)cc(OC)c1OC`, the fold change (FC) in data set [1] was 3; in data set [2], 3.1.
On the same counts, the results for `COc1ccc(C(=O)/C=C/c2cccc(C(F)(F)F)c2)cc1OC` are 4.1 and 2.9.
In the same order, the values of `COc1ccc(C(=O)/C=C/c2cccc(C(F)(F)F)c2)c(OC)c1` are 4.6 and 4.
On the same counts, the results for `COc1ccc(C(=O)/C=C/c2cccc(C(F)(F)F)c2)cc1` are 2.7 and 2.8.
With `COc1ccc(C(=O)/C=C/c2ccccc2C(F)(F)F)cc1OC`, the fold change (FC) in data set [1] was found to be 4.3; in data set [2], 2.7.
As for `COc1cc(C(=O)/C=C/c2cccc(C(F)(F)F)c2)cc(OC)c1OC`, the results for the fold change (FC) in data set [1] and in data set [2] were 1.7 and 0.8, respectively.
On to `COc1ccccc1C(=O)/C=C/c1ccccc1`, for which the fold change (FC) in data set [1] amounted to 3.6; in data set [2], 3.2.
